ChEMBL document CHEMBL3867443, “Polyprenylated Tetraoxygenated Xanthones from the Roots of Hypericum monogynum and Their Neuroprotective Activities” (J Nat Prod, 2016)
pIC50: −log10 of the molar value. Activity calls are given as the source filed them. The rule behind the calls is not given here.

Experiments:
[1] = Neuroprotective activity in rat PC12 cells assessed as reduction in corticosterone-induced lesions by measuring cell viability at 25 uM pretreated for 24 hrs followed by corticosterone-challenge after 48 hrs by MTT assay; assay type: functional, cell-based; conditions: PC-12
Summary of the method: (§1)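 PC12 cells seeded at 2 × 10^4 cells/well and pretreated 24 h with compound, then 200 μM corticosterone for 48 h. Fluoxetine 12.50 μM was the positive control. MTT absorbance read at 570 nm with 630 nm reference. Viability given as % of untreated control, mean ± SEM of three independent experiments, compared by ANOVA.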

BV-2 = test: Inhibition of LPS-induced NO production in […] preincubated for 2 hrs followed by LPS-stimulation measured after 18 hrs by Griess assay; assay type: functional, cell-based; conditions: Mus musculus
Summary of the method: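 BV2 cells seeded at 2.5 × 10^5 cells/mL and preincubated 2 h with compound, then LPS at 100 ng/mL final for 18 h. Supernatant was mixed 1:1 with Griess reagent for 10 min at room temperature and read at 540 nm. Inhibition = (AL − A0 − AC)/(AL − A0) × 100. IC50 reported as mean ± SEM of three independent experiments. L-NMMA was the positive control.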

[2] = Neuroprotective activity in rat PC12 cells assessed as reduction in corticosterone-induced lesions by measuring cell viability at 12.5 uM pretreated for 24 hrs followed by corticosterone-challenge after 48 hrs by MTT assay; assay type: functional, cell-based; conditions: PC-12; summary of the method: as §1
[3] = Neuroprotective activity in rat PC12 cells assessed as reduction in corticosterone-induced lesions by measuring cell viability at 6.25 uM pretreated for 24 hrs followed by corticosterone-challenge after 48 hrs by MTT assay; assay type: functional, cell-based; conditions: PC-12; summary of the method: as §1
Rattus norvegicus = species on record: Rattus norvegicus; test: Cytotoxicity against rat PC12 cells at 25 uM by MTT assay; assay type: toxicity, cell-based; conditions: pc-12, 25 µM
Summary of the method: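 PC12 cells in DMEM with 10% FBS, 5% horse serum and penicillin/streptomycin, 37 °C, 5% CO2. Seeded at 2 × 10^4 cells/well and exposed to compound at 25.00 μM. Viability was read by MTT.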

[4] = Cytotoxicity against […] BV2 cells assessed as cell viability by MTT assay relative to control; assay type: toxicity, cell-based, BV-2; parameters: concentration or dose not given beside the values; conditions: mouse, read-out: Activity
Summary of the method: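 BV2 microglia in DMEM with 10% heat-inactivated FBS and penicillin/streptomycin, 37 °C, 5% CO2. Viability was read by MTT in the cells used for the NO assay, which received 2 h compound pretreatment and then LPS at 100 ng/mL final for 18 h.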

PC-12 = test: Decrease in corticosterone-induced intracellular calcium level in rat PC12 cells at 6.25 to 25 uM pretreated for 24 hrs followed by corticosterone-challenge after 48 hrs by Fluo-3AM dye-based flow cytometry; assay type: functional, cell-based
Summary of the method: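 PC12 cells were pretreated 24 h with compound (6.25, 12.50, 25.00 μM) or fluoxetine 12.50 μM, then exposed to 200 μM corticosterone for 48 h. Cells were loaded with Fluo-3 AM and analysed by flow cytometry. Results are mean fluorescence intensity relative to vehicle control, mean ± SEM, n = 3.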

Structure (SMILES) | Activity [1] | pIC50 (BV-2) | Activity [2] | Activity [3] | Activity (Rattus norvegicus) | viability [4] | Activity (PC-12)
C[C@]12C[C@H](O)[C@H]3[C@@H](CCC4=CC(=O)CC[C@@]43C)[C@@H]1CC[C@@H]2C(=O)CO | 52.8% |  |  |  |  |  | 
CNC(=N)NCCC[C@H](N)C(=O)O [TILARGININE] |  | 4.41 |  |  |  |  | 
C=C(C)C(CC=C(C)C)Cc1c(O)c(CC=C(C)C)c(O)c2c(=O)c3ccc(O)c(O)c3oc12 (centres undefined) | 66% | 5.25 | 60.2% | 57.5% | Non-Toxic | > 90% | 
C=C(C)C(CC=C(C)C)Cc1c2c(c(O)c3c(=O)c4ccc(O)c(O)c4oc13)C=CC(C)(C)O2 (centres undefined) | 65.4% | < 4.30 | 71.2% | 64.8% | Non-Toxic | > 90% | 
CNCCC(Oc1ccc(C(F)(F)F)cc1)c1ccccc1 (centres undefined) |  |  | 70.5% |  |  |  | 
C=C(C)[C@H](CC=C(C)C)Cc1c(O)c(C[C@@H](CC=C(C)C)C(=C)C)c2oc3c(O)c(O)ccc3c(=O)c2c1O | 92% | 5.13 | 83.8% | 78.4% | Non-Toxic | > 90% | Active
C=C(C)C(CC=C(C)C)Cc1c(O)cc(O)c2c(=O)c3ccc(O)c(O)c3oc12 (centres undefined) | 84.1% | 5.08 | 78.1% | 60.7% | Non-Toxic | > 90% | 
C=C(C)[C@H](CC=C(C)C)Cc1c(O)cc2oc3c(O)c(O)ccc3c(=O)c2c1O | 85.9% | 5.02 | 78.8% | 75.2% | Non-Toxic | > 90% | 
